{"source": "the M2OR odorant receptor database", "data": [{"target": "T1, OR2C1 (Homo sapiens) (UniProt O95371)", "T1 sequence (whole entry)": "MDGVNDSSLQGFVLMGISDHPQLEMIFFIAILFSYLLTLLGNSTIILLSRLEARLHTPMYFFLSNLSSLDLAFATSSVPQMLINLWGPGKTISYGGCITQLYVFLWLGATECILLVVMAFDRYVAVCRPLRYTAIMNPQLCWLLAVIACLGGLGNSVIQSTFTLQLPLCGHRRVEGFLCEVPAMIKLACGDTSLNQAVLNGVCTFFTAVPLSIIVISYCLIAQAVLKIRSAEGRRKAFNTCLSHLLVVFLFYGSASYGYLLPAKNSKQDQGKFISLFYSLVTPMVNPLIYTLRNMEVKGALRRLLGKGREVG", "conditions": "stereoisomer not certain", "method_in_brief": "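Whether a receptor–molecule pair is responsive (active) rests on the original authors' judgment that its measured signal was statistically different from baseline. Pairs without that judgment are non-responsive (inactive). Sources used varied assay methods, commonly transient luciferase assays in mammalian cell lines.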", "values": [{"smiles": "C=C(C)C1CCC(C)C(=O)C1", "note": "(stereo not drawn)", "odorant receptor agonist call": "inactive"}, {"smiles": "CCCCCO", "odorant receptor agonist call": "inactive"}, {"smiles": "CCCCOC=O", "odorant receptor agonist call": "inactive"}, {"smiles": "CCCCCCCCCCO", "odorant receptor agonist call": "inactive"}, {"smiles": "COc1cc(C(=O)O)ccc1O", "odorant receptor agonist call": "inactive"}, {"smiles": "CC(=O)OCC=C(C)C", "odorant receptor agonist call": "inactive"}, {"smiles": "CCCCC(C)=O", "odorant receptor agonist call": "inactive"}, {"smiles": "CCCCCCCCCC(=O)[O-].[H+]", "odorant receptor agonist call": "inactive"}, {"smiles": "CCCCCC(=O)CC", "odorant receptor agonist call": "inactive"}, {"smiles": "c1ccccc1", "odorant receptor agonist call": "inactive"}, {"smiles": "CCCCCCC(=O)[O-].[H+]", "odorant receptor agonist call": "inactive"}, {"smiles": "CCCCCCCCO", "odorant receptor agonist call": "inactive"}, {"smiles": "CCCCC(=O)O", "odorant receptor agonist call": "inactive"}, {"smiles": "CCCCOC(=O)C(C)OC(=O)CCC", "note": "(stereo not drawn)", "odorant receptor agonist call": "inactive"}, {"smiles": "CC12CCC(CC1=O)C2(C)C", "note": "(stereo not drawn)", "odorant receptor agonist call": "inactive"}, {"smiles": "CCCCCOC(=O)CCCCC", "odorant receptor agonist call": "inactive"}, {"smiles": "CCCCCCO", "odorant receptor agonist call": "inactive"}, {"smiles": "C=CCOC(=O)CCCCCC", "odorant receptor agonist call": "inactive"}, {"smiles": "CCC(C(=O)O)c1ccccc1", "note": "(stereo not drawn)", "odorant receptor agonist call": "inactive"}, {"smiles": "CCCCCCCO", "odorant receptor agonist call": "inactive"}, {"smiles": "O=C(c1ccccc1)c1ccccc1", "odorant receptor agonist call": "inactive"}, {"smiles": "CCCCCCCC(C)=O", "odorant receptor agonist call": "inactive"}, {"smiles": "CCCC(=O)C(C)=O", "odorant receptor agonist call": "inactive"}, {"smiles": "O=C1Cc2ccccc2O1", "odorant receptor agonist call": "inactive"}, {"smiles": "CCCCCCC(C)=O", "odorant receptor agonist call": "inactive"}, {"smiles": "CCCCCCCCS", "odorant receptor agonist call": "active"}, {"smiles": "CCCCCC=O", "odorant receptor agonist call": "inactive"}, {"smiles": "CC(=O)Oc1ccccc1", "odorant receptor agonist call": "inactive"}]}]}
